Data: ChEMBL document CHEMBL4513216, “Probing the Open Global Health Chemical Diversity Library for Multistage-Active Starting Points for Next-Generation Antimalarials” (ACS Infect Dis, 2020)

Assay: Toxicity liver stage against HepG2, at 10uM
Format: cell-based
Design: test concentration 10 uM, cell line HepG2-A16-CD81EGFP
Conditions: human, HepG2-A16-CD81EGFP cells; read-out: INHIBITION
Outline: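 Uninfected HepG2-A16-CD81EGFP cells, 3 × 10^3 per well, 1536-well, plated on prespotted compound at 10 μM final, parasite-free screening media added to match infected plates; puromycin 10 μM positive, DMSO 0.5% negative; run in parallel with 48 h PbLuc assay at 37 °C, 5% CO2; viability by CellTiter-Glo luminescence, normalized to controls.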

Row | SMILES | cytotoxicity at 10 µM [%]
1 | CC(C)C[C@H](N)c1nnc(SCC(=O)Nc2ccc(Br)cc2)o1 | -4.99
2 | COc1ccc(-c2noc([C@@H]3C[C@@H](O)CN3C3CCOCC3)n2)cc1 | -1.7
3 | CC(=O)N1CCC(N2CCOC[C@H]2c2nc(-c3cccnc3)c[nH]2)CC1 | 1.35
4 | CCNC(=O)N1CCC(OC)c2ccccc2N(CC(=O)NC)C(=O)C1 (stereo not given) | 5.5
5 | CCc1c(C)sc2nc3n(CCN4CCCCC4)nc(SC)n3c(=O)c12 | 2.68
6 | COc1ccc2nnc(CCCC(=O)NCc3ccccc3OC)n2n1 | -5.95
7 | O=C(NCc1cccs1)C1CCN(c2cc(-n3ccnc3)ncn2)CC1 | -3.27
8 | O=c1ccc(-n2ccnc2)nn1CCNS(=O)(=O)c1ccccc1Cl | -0.947
9 | O=C(c1ccc2[nH]cnc2c1)N1CCC(Oc2ccccn2)CC1 | 1.59
10 | CC(=O)N1CCN(c2cc(N(C)C)cnn2)CC1 | 1.37
11 | Cc1ccc(NCc2cnc3n2CCN(c2ncccn2)CC3)nn1 | 7.31
12 | O=C(Cn1cc(C(=O)O)ccc1=O)NCc1ccc(F)cc1Cl | -0.581
13 | Cc1ccc(C)c(-n2ccc3nc(N4CCCC4)ncc3c2=O)c1 | 18.6
14 | CCN1CC2(CC1=O)CN(C(C)=O)CCN(C(=O)c1ccco1)C2 (stereo not given) | -8.92
15 | CCCN1C[C@H](NC(=O)c2cc(C)no2)[C@@H](c2ccc(OC)cc2)C1 | -27.3
16 | Cc1c(C(=O)N2CCC(O)(CN(C)C)C2)c2ccccc2n1C (stereo not given) | 3.49
17 | CCn1cc(CN2C[C@@H]3CCCN3C[C@H]2CCSC)cn1 | -25.4
18 | OC1(Cn2ccc3ncccc32)CCN(Cc2cccnc2)CC1 | 5.72
19 | COCCC(=O)N1CCCC1c1nc(O)cc(-c2ccccn2)n1 (stereo not given) | -5.86
20 | Cc1csc2c(=O)n3c(nc12)CCN(C(=O)c1ccccn1)CC3 | -10.2
21 | CC(C)c1nnc(NC(=O)N(C)Cc2ccncc2)s1 | 5.28
22 | O=C(Nc1ccc(-c2csnn2)cc1)N1CCC(N2CCCC2)C1 (stereo not given) | -8.79

Row | SMILES | cytotoxicity at 10 µM [%]
23 | CS(=O)(=O)NCCCn1ccc2ccccc21 | 4.77
24 | CC(C(=O)NCCc1ccc2c(c1)OCCO2)n1cncn1 (stereo not given) | 6.89
25 | Cn1nc(C(=O)NCCc2ccc(OC3CCCC3)cc2)ccc1=O | -2.61
26 | CCn1ccnc1CN1CCN(c2ccc3nnc(C)n3n2)CC1 | 3.35
27 | COCCOc1ccc(S(=O)(=O)Nc2cccc(O)c2F)cc1C | 27.7
28 | Cc1cc(C)n(CC(C)CNC(=O)NCc2csc(C)n2)n1 (stereo not given) | 11
29 | CN(Cc1nc(C2CC2)no1)C1CCS(=O)(=O)C1 (stereo not given) | 13.2
30 | CC1CCCN(C(=O)c2occc2COc2cccc(C#N)c2)C1 (stereo not given) | 4.57
31 | Cc1cc(CN2CCN(CC(=O)NC3(C#N)CCCCC3)CC2)on1 | 5.83
32 | Cc1cc(CNC(=O)N2CCN(C(C)c3cccnc3)CC2)c(C)o1 (stereo not given) | -8.54
33 | CCOC(=O)NCCC(=O)NCc1ccc(Oc2cccc(F)c2)nc1 | 10.9
34 | CCn1cc(C(=O)NCC(OC)c2cccc(Cl)c2)cn1 (stereo not given) | -8.87
35 | CC(C)NC(=O)CCN1CCCC1c1cccc2c1OCCO2 (stereo not given) | 0.354
36 | NC(=O)c1cccc(CNC(=O)NCCOc2ccc(F)c(F)c2)c1 | 9.77
37 | Fc1ccc(OCC2CCCO2)c(NCc2noc(C3CC3)n2)c1 (stereo not given) | 9.61
38 | Cc1noc(C)c1CN1CCN(C(=O)CCn2cncn2)CC1 | 0.975
39 | CC(NC(=O)C1=NN(C)C(=O)CC1)c1ccccc1Cl (stereo not given) | 0.665
40 | CCc1ncc2c(n1)CN(Cc1cc(C)on1)CC2 | -16.7
41 | CC(CN1CCCC1=O)NC(=O)c1cc(=O)[nH]c2ccc(Cl)cc12 (stereo not given) | -7.14
42 | OC1CCN(c2ccccc2NCc2nc(-c3cccs3)no2)CC1 | 10.8
43 | CSC(C)C(=O)N(C)C1CCN(c2ccc(Cl)cc2)CC1 (stereo not given) | 0.204
44 | COCCNc1ccccc1CNC(=O)C1CCCOC1 (stereo not given) | -8.3

Row | SMILES | cytotoxicity at 10 µM [%]
45 | Cc1nc(CN2CCCC(N(C)c3ccc(C#N)cn3)C2)no1 (stereo not given) | -6.76
46 | Cc1cc(NC(=O)N2CCCC2C(C)(C)O)c2ncccc2c1 (stereo not given) | 6.87
47 | CN(Cc1cccs1)S(=O)(=O)c1ccc(C(F)(F)F)nc1 | -5.68
48 | c1cnnc(NCC2CN(CCn3cccn3)CCO2)c1 (stereo not given) | 5.53
49 | CC1CCCN(c2ccccc2OCC(=O)N2CCOCC2)C1 (stereo not given) | -22.3
50 | Clc1ccc(CN2CCCC(Cn3cncn3)C2)c2ncccc12 (stereo not given) | -13.7
51 | Cc1cccc(-n2cc(C(=O)N3CCn4c(C)nnc4C3)nn2)c1 | -10.1
52 | CC(C)(C)c1n[nH]c(C2CN(C(=O)c3cc(C4CC4)on3)CCO2)n1 (stereo not given) | -15.8
53 | CC[C@H](C)[C@H](N)C(=O)N1CC(=O)c2sc(NC3CCCCC3)nc2C1 | -13.7
54 | Fc1ccc(-c2n[nH]cc2-c2ccnc(NCCN3CCCC3)n2)cc1 | 9.05
55 | O=C1CC(C(=O)N2CCc3sccc3C2)CN1Cc1cccnc1 (stereo not given) | -1.18
56 | CN(C)CCN1CC2(CCC1=O)CCN(C(=O)c1ccn(C)n1)CC2 | -11
57 | Cc1nn(C)c2nc(N(CCN(C)C)CC3CCCO3)sc12 (stereo not given) | -4.62
58 | COc1ccc2c(C)nc(N3CCN([C@H]4CCCC[C@@H]4O)CC3)nc2c1 | 7.24
59 | COc1ccc(N2CCN(C(=O)[C@@H]3C[C@@H](O)CN3)CC2(C)C)cc1 | 4.95
60 | Cn1ccnc1C1CCN(S(=O)(=O)c2ccc3c(c2)OCCO3)CC1 | -13.5
61 | CN(Cc1ccc(-n2cccn2)cc1)C(=O)CCC(F)(F)F | -3.67
62 | Cc1cccc(C)c1OC1CN(Cc2cnc(-c3ccco3)nc2)C1 | 6.17
63 | CC(C)c1cc(C2CCN(C(=O)Cn3cnnn3)CC2)[nH]n1 | 8.04
64 | O=C(CCc1nc(Cl)n[nH]1)NC1CCCN(C2Cc3ccccc3C2)C1 (stereo not given) | -18.9
65 | O=C(CCC1CCCN(C(=O)CCN2CCCCO2)C1)N1CCCC1 (stereo not given) | 2.11
66 | CCCc1nc(C(=O)N2C[C@H](CO)C[C@H](CN3CCOCC3)C2)cs1 | 3.79

Row | SMILES | cytotoxicity at 10 µM [%]
67 | Cc1nc(CN(CCc2ccccc2)C2CCN(C)CC2)no1 | -4
68 | COc1ccc(CC2CN(C3CCSCC3)CCO2)cc1 (stereo not given) | 4.49
69 | CCOCC1(CNCc2cc(O)c3cc(C)ccc3n2)CC1 | -9.19
70 | CN(C)C(C(=O)NCC1(C)COC1)c1cccc(F)c1 (stereo not given) | -6.41
71 | c1ccc(OCCN2CCN(c3ncnc4[nH]ccc34)CC2)cc1 | 8.64
72 | CCC(C(=O)NCc1noc(Cc2cccs2)n1)n1cccn1 (stereo not given) | -1.91
73 | COc1ccc(CN2C[C@@H](CN(C)C)[C@@H](CO)C2)c(Cl)c1OC | -8.44
74 | COc1ccc(C)cc1S(=O)(=O)N[C@H]1CN(C(C)=O)C[C@@H]1C1CC1 | -3.64
75 | CCc1nc(N2CCC3(CCC(=O)N(CCCO)C3)CC2)no1 | 0.814
76 | Cc1cnn(CCCNC(=O)CCC2CCCCN2C)c1 (stereo not given) | -7.32
77 | CCCN1CCCn2nc(CNC(=O)CCc3scnc3C)cc2C1 | 1.47
78 | Cc1cnn(C(C)C2CC2)c1NC(=O)c1ccncc1 (stereo not given) | -8.48
79 | Cn1cc(C(=O)NC(Cn2cccn2)C(C)(C)C)cn1 (stereo not given) | -6.36
80 | Cn1nnnc1SCC1COc2ccccc2O1 (stereo not given) | -1.94
81 | CC(=O)N1CCCN(C(=O)NCCOc2ccc3c(c2)CCC3)CC1 | -1.84
82 | COc1c(CNC(c2ccccc2)c2ccc(F)cc2)c(C)nn1C (stereo not given) | -5.16
83 | CC(C)c1nccn1C1CCCN(C(=O)c2cc(C(N)=O)cs2)C1 (stereo not given) | -2.61
84 | Cc1cnn(CC2CCCN2C(=O)c2csc(C(C)C)n2)c1 (stereo not given) | 4.89
85 | O=C(COc1ccc2c(c1)CCC2)N1CCCC(n2cccn2)C1 (stereo not given) | -2.58
86 | Cc1ccccc1NS(=O)(=O)c1cc2c(c(C(=O)O)c1)OCCO2 | -11.7
87 | Cc1cc(C)n(CC2CCCN2C(=O)c2c[nH]c3ncccc23)n1 (stereo not given) | -0.808
88 | COc1cccc2cc(CNCc3ccnc(N4CCOCC4)c3)oc12 | -8.55

Row | SMILES | cytotoxicity at 10 µM [%]
89 | Cc1nn(C)c(Cl)c1C1CCCN1C(=O)c1ccc2nncn2c1 (stereo not given) | -10.2
90 | Cc1occc1CNC(=O)N(CCCO)C1CCc2ccccc21 (stereo not given) | -0.842
91 | Cc1occc1C(=O)NCc1ccc(N2CCCC(C(N)=O)C2)cc1 (stereo not given) | 1.49
92 | O=C(Cc1csc(-c2ccco2)n1)N1CCN(CCO)CC1 | -0.337
93 | Cc1oc(C)c(C(=O)NCc2cccc(NC(=O)CN(C)C)c2)c1C | -6.54
94 | Cc1ccc(N2CCCC(NCc3ccc(C)o3)C2)nn1 (stereo not given) | 0.0722
95 | CC(=O)N(Cc1ncc(C)o1)C1CCN(Cc2noc(C)n2)C1 (stereo not given) | 0
96 | O=C(O)C1(Cc2ccc(-c3cccs3)cc2)CCNC1 (stereo not given) | -0.74
97 | Cc1ncc(C(=O)N2CCOC(C(=O)N3CCCCCC3)C2)c(C)n1 (stereo not given) | 3.67
98 | Fc1ccc(OCCCNC2=NCCCN2)cc1 | -7.91
99 | COc1cc(CN2CCn3c(CO)nnc3C2)ccc1OC(C)C | -25.4
100 | Cc1cc(C)c(N(CC(O)CNCc2ccccc2)S(C)(=O)=O)c(C)c1 (stereo not given) | -12.7
101 | O=C(N1CCCC1)N1CCO[C@H]2[C@@H](Oc3ccccn3)CC[C@@H]21 | 8.95
102 | CS(=O)(=O)N1CCOCC2(CCN(Cc3ccoc3)CC2)C1 | 2.64
103 | Cc1ccc(CN2CC3(CCN(C(=O)c4cscn4)C3)C2)s1 | -10.3
104 | Cc1ccc(CN2CCC(F)(F)C3(CCN(c4cnccn4)C3)C2)o1 (stereo not given) | -3.71
105 | O=C([C@@H]1COC[C@H]2CN(C3CCCC3)C[C@H]21)N1CCCO1 | -0.262
106 | O=C1NC2(CCN(Cc3ccc(F)cc3)CC2)CC1c1ccncc1 (stereo not given) | 3.16
107 | CCn1ncc2c1C(COCC1CC1)CN(S(=O)(=O)N(C)C)C2 (stereo not given) | -10.4
108 | CN(C)CC(=O)N1CCC2(CC1)COC(COc1ccccn1)C2 (stereo not given) | -3.14
109 | O=C(C1CCOCC1)N1C[C@@H]2CC[C@H]1CN(Cc1ccncc1)C2 | -11
110 | Cn1ncc2c(N[C@@H]3C[C@H]4CC[C@@H]3C4)nc(-c3ccncc3)nc21 | 5.89
